Test results from ChEMBL document CHEMBL4406803, “A- and D-Ring Structural Modifications of an Androsterone Derivative Inhibiting 17β-Hydroxysteroid Dehydrogenase Type 3: Chemical Synthesis and Structure-Activity Relationships” (J Med Chem, 2019).

Key:
[1] = molecular target: T1, 17-beta-hydroxysteroid dehydrogenase type 3 (Homo sapiens) (UniProt P37058); experiment: Inhibition of 17beta-HSD3 (unknown origin) expressed in human LNCAP cells assessed as reduction in [14C]-testosterone formation from [14C]-4-androstene-3,17-dione at 1 uM measured after 1 hr relative to control; assay type: cell-based
T1 sequence (whole entry): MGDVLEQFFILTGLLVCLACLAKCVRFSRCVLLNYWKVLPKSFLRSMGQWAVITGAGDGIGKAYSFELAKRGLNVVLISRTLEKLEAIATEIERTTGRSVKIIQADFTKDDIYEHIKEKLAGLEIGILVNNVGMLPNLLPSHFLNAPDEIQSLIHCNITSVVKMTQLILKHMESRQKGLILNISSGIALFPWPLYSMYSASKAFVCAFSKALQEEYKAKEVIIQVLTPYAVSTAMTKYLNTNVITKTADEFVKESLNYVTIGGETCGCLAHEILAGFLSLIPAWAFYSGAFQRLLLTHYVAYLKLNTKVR
Summary of the method: (§1)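 LNCaP cells stably transfected with 17β-HSD3 were plated at 10,000 per well in hygromycin-free medium and grown 2 days. They were then given 15 nM [14C]-4-androstenedione plus inhibitor at 0.1, 0.5 or 1.0 µM (0.05% DMSO final) for 1 h. Steroids were ether-extracted, separated by TLC and quantified by radioimaging. Results are % inhibition of conversion to T.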

[2] = system: LAPC4; experiment: Androgenic activity in human LAPC4 cells expressing androgen receptor assessed as effect on cell proliferation at 1 uM supplemented with fresh medium containing compounds every 3 days for 7 days by MTS assay (reference value: 100%); assay type: ADME, cell-based; conditions: lapc4, 168 h
Summary of the method: (§2)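 Androgen-dependent LAPC-4 cells were seeded at 5,000 per well in IMDM with 5% dextran-coated charcoal-treated FBS and pre-incubated 24 h at 37 °C, 5% CO2. Compounds were added from DMSO stock at 0.1, 0.5 and 1.0 µM, with 0.05% DMSO in controls. Incubation lasted 7 days, with a medium change at day 3. Growth was read by MTS (4 h, 490 nm) as % of untreated control (100%), in triplicate.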

[3] = molecular target: T1, 17-beta-hydroxysteroid dehydrogenase type 3 (Homo sapiens); experiment: Inhibition of 17beta-HSD3 (unknown origin) expressed in human LNCAP cells assessed as reduction in [14C]-testosterone formation from [14C]-4-androstene-3,17-dione at 0.1 uM measured after 1 hr relative to control; assay type: cell-based; summary of the method: as §1
[4] = molecular target: T1, 17-beta-hydroxysteroid dehydrogenase type 3 (Homo sapiens); experiment: Inhibition of 17beta-HSD3 (unknown origin) expressed in human LNCAP cells assessed as reduction in [14C]-testosterone formation from [14C]-4-androstene-3,17-dione at 0.5 uM measured after 1 hr relative to control; assay type: cell-based; summary of the method: as §1
[5] = system: LAPC4; experiment: Androgenic activity in human LAPC4 cells expressing androgen receptor assessed as effect on cell proliferation at 0.5 uM supplemented with fresh medium containing compounds every 3 days for 7 days by MTS assay (reference value: 100%); assay type: ADME, cell-based; conditions: lapc4, 168 h; summary of the method: as §2
[6] = system: LAPC4; experiment: Androgenic activity in human LAPC4 cells expressing androgen receptor assessed as effect on cell proliferation at 0.1 uM supplemented with fresh medium containing compounds every 3 days for 7 days by MTS assay (reference value: 100%); assay type: ADME, cell-based; conditions: lapc4, 168 h; summary of the method: as §2
[7] = molecular target: T2, 17-beta-hydroxysteroid dehydrogenase type 3 (Homo sapiens, UniProt P37058); experiment: Inhibition of 17beta-HSD3 (unknown origin) expressed in human LNCAP cells assessed as reduction in [14C]-testosterone formation from [14C]-4-androstene-3,17-dione measured after 1 hr; assay type: cell-based
T2 sequence (P37058 whole entry): T1 sequence (whole entry)
Summary of the method: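 Transfected LNCaP[17β-HSD3] cells were incubated 1 h with 15 nM [14C]-4-androstenedione and inhibitor at seven concentrations (0.001–5.0 µM; 0.05% DMSO). [14C]-T formation was measured by TLC and radioimaging. IC50 was obtained by curve fitting, averaging two independent experiments in triplicate.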

[8] = Stability of the compound in human liver S9 fraction at 10 uM measured after 1 hr by NADPH by HPLC-MS analysis; assay type: ADME, subcellular; conditions: s9, 1 h
Summary of the method: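 Substrate (10 µM) was incubated 1 h at 37 °C with 40 µg human liver S9 fraction in 50 mM Tris with 10 mM MgCl2, with or without 10 mM NADPH. The reaction was stopped with MeOH. Remaining parent was measured by HPLC-MS (UV 190 nm) as the AUC ratio with/without NADPH ×100. Values are the mean ± SD of four independent experiments.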

[9] = system: LAPC4; experiment: Antiproliferative activity against human LAPC4 cells expressing androgen receptor assessed as inhibition of cell proliferation at 0.5 uM supplemented with fresh medium containing compounds every 3 days for 7 days by MTS assay relative to control; assay type: functional; summary of the method: as §2
[10] = system: PC-3; experiment: Antiproliferative activity against AR-deficient human PC3 cells assessed as reduction in cell proliferation at 0.5 uM measured after 3 days by MTS assay relative to control; assay type: functional; set-up: scale not given: the % may be the effect or the level left
Summary of the method: (§3)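 Androgen-independent PC-3 cells were plated at 3,000 per well in triplicate in RPMI-1640 with 10% FBS. Compounds were added at 0.1, 0.5 and 1.0 µM from DMSO stock, with 0.05% DMSO in controls, and incubated 3 days. Growth was read by MTS (4 h, 490 nm) and expressed as % of non-treated control (100%).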

[11] = system: LAPC4; experiment: Antiproliferative activity against human LAPC4 cells expressing androgen receptor assessed as inhibition of cell proliferation at 0.1 uM supplemented with fresh medium containing compounds every 3 days for 7 days by MTS assay relative to control; assay type: functional; summary of the method: as §2
[12] = system: PC-3; experiment: Antiproliferative activity against AR-deficient human PC3 cells assessed as reduction in cell proliferation at 1 uM measured after 3 days by MTS assay relative to control; assay type: functional; set-up: scale not given: the % may be the effect or the level left; summary of the method: as §3
[13] = Plasma concentration in mouse at 25 mg/kg, sc administered as single dose measured after 3 hrs by LC-MS/MS analysis; assay type: ADME, organism-based
Summary of the method: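 Female mice were fasted 8 h, then given a single 25 mg/kg subcutaneous dose in 0.1 mL of 0.4% aqueous methylcellulose with 8% DMSO. At 3 h, blood was taken by cardiac puncture into K-EDTA tubes (3 mice per group). Plasma was extracted and analysed by LC-MS/MS against a plasma calibration curve.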

[14] = system: LAPC4; experiment: Antiproliferative activity against human LAPC4 cells expressing androgen receptor assessed as inhibition of cell proliferation at 1 uM supplemented with fresh medium containing compounds every 3 days for 7 days by MTS assay relative to control; assay type: functional; summary of the method: as §2
[15] = system: PC-3; experiment: Antiproliferative activity against AR-deficient human PC3 cells assessed as reduction in cell proliferation at 0.1 uM measured after 3 days by MTS assay relative to control; assay type: functional; set-up: scale not given: the % may be the effect or the level left; summary of the method: as §3
[16] = system: LAPC4; experiment: Antiproliferative activity against human LAPC4 cells expressing androgen receptor assessed as inhibition of cell proliferation supplemented with fresh medium containing compounds every 3 days for 7 days by MTS assay; assay type: functional, cell-based; summary of the method: as §2
[17] = molecular target: T3, 17-beta-hydroxysteroid dehydrogenase type 3 (Rattus norvegicus, UniProt O54939); experiment: Inhibition of 17beta-HSD3 in Sprague-Dawley rat testes microsomal fraction assessed as reduction in [14C]-testosterone formation from [14C]-4-androstene-3,17-dione measured after 2 hrs; set-up: species or system Testis
T3 sequence (O54939 whole entry): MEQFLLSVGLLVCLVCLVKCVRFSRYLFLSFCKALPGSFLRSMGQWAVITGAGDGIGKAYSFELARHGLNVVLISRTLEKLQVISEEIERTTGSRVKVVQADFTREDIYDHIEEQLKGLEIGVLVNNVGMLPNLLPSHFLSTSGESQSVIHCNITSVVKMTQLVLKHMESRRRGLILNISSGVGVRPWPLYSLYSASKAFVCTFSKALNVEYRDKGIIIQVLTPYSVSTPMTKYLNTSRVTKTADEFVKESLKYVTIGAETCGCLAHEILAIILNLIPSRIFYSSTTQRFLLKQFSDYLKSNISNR
Summary of the method: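 The enzyme source was a microsomal fraction from Sprague-Dawley rat testes, prepared by homogenization in phosphate/sucrose/EDTA buffer (pH 7.5) and centrifugation at 100,000 g. The assay ran 2 h at 37 °C in 50 mM sodium phosphate (pH 7.4, 20% glycerol, 1 mM EDTA) with NADPH cofactor and [14C]-4-androstenedione. [14C]-T formation was measured at six inhibitor concentrations in triplicate, and IC50 was fitted from the curves.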

Row | SMILES | inhibition [1] [%] | Activity [2] [%] | inhibition [3] [%] | inhibition [4] [%] | Activity [5] [%] | Activity [6] [%] | IC50 [7] [nM] | Stability [8] | inhibition (INH) [9] [%] | Activity [10] [%] | inhibition (INH) [11] [%] | Activity [12] [%] | concentration at 3 h [13] [ng/mL] | inhibition (INH) [14] [%] | Activity [15] [%] | inhibition [16] | IC50 [17] [nM]
1 | CC1CN(S(=O)(=O)c2ccccc2C(F)(F)F)C(C)CN1C[C@@]1(O)CC[C@@]2(C)[C@@H](CC[C@@H]3[C@@H]2CC[C@]2(C)C(=O)[C@H](F)C[C@@H]32)C1 (stereo partly drawn) | 90 | 126.6 | 22 | 75 | 134.2 | 147.7 | 200 | Stable | – | – | – | – | – | – | – | – | –
2 | CC(=O)[C@H]1CC[C@H]2[C@@H]3CC[C@H]4C[C@@](O)(CN5CC(C)N(S(=O)(=O)c6ccccc6C(F)(F)F)CC5C)CC[C@]4(C)[C@H]3CC[C@]12C (stereo partly drawn) | 42 | 27.1 | 10 | 30 | 26.4 | 45.9 | 2600 | Stable | – | – | – | – | – | – | – | – | –
3 | CC1CN(S(=O)(=O)c2ccccc2C(F)(F)F)C(C)CN1C[C@@]1(O)CC[C@@]2(C)[C@@H](CC[C@@H]3[C@@H]2CC[C@]2(C)/C(=N/O)CC[C@@H]32)C1 (stereo partly drawn) | 90 | – | 40 | 80 | – | – | 220 | Stable | 41 | 6 | -8 | 4 | 94.7 | 56 | 10 | Dose-dependent effect | –
4 | CC1CN(S(=O)(=O)c2ccccc2C(F)(F)F)C(C)CN1C[C@@]1(O)CC[C@H]2[C@@H](CC[C@@H]3[C@@H]2CC[C@]2(C)C(=O)CC[C@@H]32)C1 (stereo partly drawn) | 94 | 63.1 | 20 | 82 | 66.3 | 92.8 | 220 | Unstable | – | – | – | – | – | – | – | – | –
5 | CC1CN(S(=O)(=O)c2ccccc2C(F)(F)F)C(C)CN1CC(O)c1ccc2c(c1)CC[C@@H]1[C@@H]2CC[C@]2(C)C(=O)CC[C@@H]12 (single isomer, unassigned; diastereomer B) [listing 1 of 2 here] | – | – | – | – | – | – | 20 | – | 32 | 6 | -3 | 5 | 48.7 | 44 | 8 | – | 60
6 | CC1CN(S(=O)(=O)c2ccccc2C(F)(F)F)C(C)CN1CC(O)c1ccc2c(c1)CC[C@@H]1[C@@H]2CC[C@]2(C)C(=O)CC[C@@H]12 (single isomer, unassigned; diastereomer B) [listing 2 of 2 here] | 100 | – | 84 | 98 | – | – | – | – | – | – | – | – | – | – | – | Dose-dependent effect | –
7 | CC1CN(S(=O)(=O)c2ccccc2C(F)(F)F)C(C)CN1C(=O)c1ccc2c(c1)CC[C@@H]1[C@@H]2CC[C@]2(C)C(=O)CC[C@@H]12 (stereo partly drawn) | 90 | – | 45 | 78 | – | – | 100 | Stable | 54 | 0 | 40 | 6 | 108 | 63 | 7 | Dose-dependent effect | 110
8 | CC1CN(S(=O)(=O)c2ccccc2C(F)(F)F)C(C)CN1C[C@@]1(O)CC[C@@]2(C)[C@@H](CC[C@@H]3[C@@H]2CC[C@]2(C)C(=O)CC[C@@H]32)C1 (stereo partly drawn) | 100 | – | 60 | 96 | – | – | 90 | Unstable | 52 | 6 | 4 | 11 | 27.7 | 67 | 9 | Dose-dependent effect | 80
